Calls of active or inactive are those of the source. No cut-off for these calls is given here.
What was measured:
Rattus norvegicus [1] = species: Rattus norvegicus; experiment: Ability of compound to induce behavioral changes in rat; format: functional; conditions: read-out: MED
Outline: (§1)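 Rats dosed subcutaneously and observed for locomotor activity and serotonin syndrome signs (flat body posture, forepaw extension and padding, abducted hindlimbs, forebody tremor). Antagonism was tested by giving the compound 15 min before subcutaneous 8-OH-DPAT.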

Felis catus [2] = experiment: Minimum effective dose administered intravenously for decrease in heart rate in cat; format: functional; conditions: iv, read-out: MED
Outline: (§2)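 Cats anesthetized with pentobarbital sodium (30 mg/kg ip), intubated and ventilated, with bilateral vagotomy and atropine sulfate 200 μg/kg. Compound given iv via femoral vein, doses up to 1 mg/kg. Femoral arterial pressure and heart rate were recorded continuously. The right postganglionic cardioaccelerator nerve was stimulated at 2 Hz, 5 ms, 20 V.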

Felis catus [3] = experiment: Minimum effective dose administered intravenously for decrease in arterial pressure in cat heart; format: functional; conditions: Artery, iv, read-out: MED; outline: as §2
D(2) dopamine receptor = D(2) dopamine receptor (Rattus norvegicus, UniProt P61169); experiment: Binding affinity of compound against Dopamine receptor D2 binding site using radioligand [3H]spiperone
Sequence of D(2) dopamine receptor (P61169 whole entry): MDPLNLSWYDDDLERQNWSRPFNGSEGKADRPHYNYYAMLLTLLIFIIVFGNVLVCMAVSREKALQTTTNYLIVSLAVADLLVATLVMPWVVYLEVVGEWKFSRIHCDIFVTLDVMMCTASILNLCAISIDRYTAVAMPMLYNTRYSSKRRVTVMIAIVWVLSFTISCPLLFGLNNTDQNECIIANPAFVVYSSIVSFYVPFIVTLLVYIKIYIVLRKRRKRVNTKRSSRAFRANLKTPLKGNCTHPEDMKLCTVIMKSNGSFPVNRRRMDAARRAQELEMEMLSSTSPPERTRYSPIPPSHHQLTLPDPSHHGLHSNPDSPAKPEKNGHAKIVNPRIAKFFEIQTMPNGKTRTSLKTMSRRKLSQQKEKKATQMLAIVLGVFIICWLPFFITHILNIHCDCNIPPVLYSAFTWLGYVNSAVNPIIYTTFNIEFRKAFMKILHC

[4] = target: T1, 5-hydroxytryptamine receptor 1A (Rattus norvegicus, UniProt P19327); experiment: Binding affinity of compound against 5-hydroxytryptamine 1A receptor binding site using radioligand [3H]8-OH-DPAT
T1 sequence (P19327 whole entry): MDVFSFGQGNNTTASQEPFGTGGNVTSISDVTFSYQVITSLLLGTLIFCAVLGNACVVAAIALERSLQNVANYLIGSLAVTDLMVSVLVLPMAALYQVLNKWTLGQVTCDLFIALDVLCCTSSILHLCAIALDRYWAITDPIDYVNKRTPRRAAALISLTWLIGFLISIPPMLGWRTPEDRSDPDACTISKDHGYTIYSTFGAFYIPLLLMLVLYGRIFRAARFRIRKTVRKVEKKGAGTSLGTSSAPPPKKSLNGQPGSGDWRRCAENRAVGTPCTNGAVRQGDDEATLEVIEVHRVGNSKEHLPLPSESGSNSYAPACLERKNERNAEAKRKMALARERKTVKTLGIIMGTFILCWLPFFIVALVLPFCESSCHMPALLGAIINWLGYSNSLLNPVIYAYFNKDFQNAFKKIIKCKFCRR

Rattus norvegicus [5] = species: Rattus norvegicus; experiment: Ability of compound to induce behavioral changes in rat; Not active; format: functional, organism-based; outline: as §1

Compound | minimal effective dose (Rattus norvegicus [1]) [mg/kg] | minimal effective dose (Felis catus [2]) [mg/kg] | minimal effective dose (Felis catus [3]) [mg/kg] | Ki (D(2) dopamine receptor) [µM] | Ki [4] [µM] | MED (Rattus norvegicus [5])
CN1CCc2cccc3c2[C@H]1Cc1ccc(O)c(O)c1-3 [APOMORPHINE] | 1 | 0.01 | 0.01 |  |  | 
CCCN(CCC)C1CCc2cccc(O)c2C1 (stereo not drawn) [8-OH-DPAT] | 0.5 | 0.01 | 0.01 | 3.5 |  | 
COc1ccc(OC)c2c1C[C@@H]1c3c(cccc3-2)CCN1C | 5 | > 1 | > 1 | 0.21 | 0.0086 | 
O=C(CCCN1CCC2(CC1)C(=O)NCN2c1ccccc1)c1ccc(F)cc1 [SPIPERONE] |  |  |  |  | 0.03 | 
CCCN1CCc2cccc3c2[C@H]1Cc1c(OC)ccc(OC)c1-3 |  | > 1 | > 1 | 0.77 | 0.24 | inactive
